# Measured values from ChEMBL document CHEMBL4130578, “Synthesis, biological evaluation and structure-activity relationship studies of hederacolchiside E and its derivatives as potential anti-Alzheimer agents” (Eur J Med Chem, 2018).
# The source made the active and inactive calls. The rule behind the calls is not given here.
# Assays:
# PC-12 [1] = assay: Cytoprotection against amyloid beta (1 to 42)-induced cell injury in rat PC12 cells assessed as cell viability at 50 uM preincubated for 12 hrs followed by amyloid beta (1 to 42) addition measured after 12 hrs by MTT assay (reference value: 55.3 +/- 1.5%); type: functional; conditions: read-out: Activity
# PC-12 [2] = assay: Cytoprotection against H2O2-induced cell injury in rat PC12 cells assessed as increase in cell viability at 1 to 50 uM preincubated for 12 hrs followed by H2O2 addition measured after 12 hrs by MTT assay; type: functional, cell-based
# Summary of the method: (§1)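 PC12 cells grown in RPMI-1640 with 15% FBS and penicillin/streptomycin, subcultured every 2 days and cultured 8 days before use. Cells seeded at 1 × 10^4/well, after 12 h pretreated with compound 12 h, then exposed to 200 µM H2O2 for 12 h. MTT added for 4 h, formazan dissolved in DMSO, OD 490 nm read. Viability given as % of untreated control, mean ± SD, n = 3, ANOVA with Dunnett's test.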
# PC-12 [3] = assay: Cytoprotection against amyloid beta (1 to 42)-induced cell injury in rat PC12 cells assessed as cell viability at 10 uM preincubated for 12 hrs followed by amyloid beta (1 to 42) addition measured after 12 hrs by MTT assay (reference value: 55.3 +/- 1.5%); type: functional; conditions: read-out: Activity
# PC-12 [4] = assay: Cytoprotection against H2O2-induced cell injury in rat PC12 cells assessed as increase in cell viability at 20 uM preincubated for 12 hrs followed by H2O2 addition measured after 12 hrs by MTT assay; type: functional, cell-based; summary of the method: as §1
SMILES,viability at 50 µM (PC-12 [1]) [%],Activity (PC-12 [2]),viability at 10 µM (PC-12 [3]) [%],Activity (PC-12 [4])
C[C@@H]1O[C@@H](O[C@H]2[C@H](O[C@H]3CC[C@]4(C)[C@H]5CC=C6[C@@H]7CC(C)(C)CC[C@]7(C(=O)O[C@@H]7O[C@H](CO)[C@@H](O[C@@H]8O[C@@H](C)[C@H](O)[C@@H](O)[C@H]8O)[C@H](O)[C@H]7O)CC[C@@]6(C)[C@]5(C)CC[C@H]4C3(C)C)OC[C@H](O[C@@H]3O[C@H](CO)[C@@H](O)[C@H](O)[C@H]3O)[C@@H]2O)[C@H](O)[C@H](O)[C@H]1O,63.3,Active,59.3,–
CC1=NN(c2ccccc2)C(=O)C1,–,–,–,Active
